SMILES strings stand for the structures. Values after ≈ are worked out from the molar mass of the structure shown. Active and inactive are the calls of the source. The calls are words filed in the database; no cut-off is given here. Where only a bound is given, the exact number is not on record here.

The results in this text go back to ChEMBL document CHEMBL4118238, “Facilely accessible quinoline derivatives as potent antibacterial agents” (Bioorg Med Chem, 2018).

The test system of one series is Staphylococcus aureus. Kind of series: Antibacterial activity against methicillin-resistant Staphylococcus aureus ATCC 33591 by CLSI M11-A7 protocol based method. Type of series: functional. The method in brief: (§1)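 Broth MIC by a previously described standard protocol; MIC is the lowest concentration giving complete growth inhibition. Compounds were dosed from DMSO stocks with final DMSO below 0.5%. Each experiment was repeated at least three times in duplicate.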

In series [1] the test system is Staphylococcus epidermidis. Kind of series: Antibacterial activity against methicillin resistant Staphylococcus epidermidis RP62A by CLSI M11-A7 protocol based method. It counts as functional. In outline:
as §1

The next series has as its system Enterococcus faecalis. Put plainly: Antibacterial activity against vancomycin resistant Enterococcus faecalis ATCC 700802 by CLSI M11-A7 protocol based method. It counts as functional. The method in brief: as §1
Series [2] concerns Clostridioides difficile. Put plainly: Antibacterial activity against Clostridium difficile UK6 by CLSI M11-A7 protocol based method. Type of series: functional. In outline: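 C. difficile UK6 MICs followed CLSI media and methods for anaerobe susceptibility testing. MIC was taken as the lowest concentration giving complete growth inhibition. DMSO stocks were used, with final DMSO below 0.5%. Runs were repeated at least three times, in duplicate each time.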

A further series has as its system HepG2. Put plainly: Cytotoxicity against human HepG2 cells assessed as reduction in cell viability after 24 hrs by MTT assay. It counts as cell-based. Conditions: HepG2, 24 h. The method in brief:
(§2)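 Cells were grown in DMEM with 10% FBS and 1% penicillin/streptomycin at 37°C, 5% CO2, then seeded at 10^4 cells/well overnight. They were exposed to 128 to 0.125 µg/ml compound, or 1% DMSO control, for 24 h at 37°C. MTT was added for 4 h, formazan dissolved in DMSO for 15 min, and A540 read. IC50 was relative to control-treated cells, in three replicates.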
(Tetrazolium dyes change colour on reduction, which living cells bring about.)

The next series concerns HEK-293T. Kind of series: Cytotoxicity against HEK293T cells assessed as reduction in cell viability after 24 hrs by MTT assay. The following applies: Homo sapiens. Type of series: cell-based. The method in brief: as §2
Series [3] can be described thus: Selectivity index, ratio of IC50 for human HepG2 cells to MIC for Clostridium difficile UK6. It counts as toxicity. The following applies: read-out: Selectivity Index.
Series [4] is described as follows: Selectivity index, ratio of IC50 for HEK293 cells to MIC for Clostridium difficile UK6. It counts as toxicity. The following applies: human, read-out: Selectivity Index.
Series [5] concerns Clostridioides difficile. Kind of series: Antibacterial activity against Clostridium difficile UK6 infected in C57BL/6 mouse assessed as increase in mouse survival at 50 mg/kg, po bid via gavage for 5 days starting from 4 hrs post challenge measured from day 3 to 5 during compound dosing relative to control. Type of series: functional. The method in brief:
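Female C57BL/6 mice (6 weeks) received a six-antibiotic cocktail in drinking water for 5 days, then autoclaved water for 2 days and clindamycin 10 mg/kg ip on day −1. On day 0 they were challenged by gavage with 10^6 CFU UK6 spores. Compound was given by gavage at 50 mg/kg 4 h post-challenge, then twice daily from day 1 for five days. Survival was monitored daily versus an untreated infected group (n=10 per group).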

Series [6] relates to Clostridioides difficile. Put plainly: Antibacterial activity against Clostridium difficile UK6 infected in C57BL/6 mouse assessed as decrease in bacterial count in feces at 50 mg/kg, po bid via gavage for 5 days starting from 4 hrs post challenge by serial dilution method relative to control. On the set-up: scale not given: the % may be the effect or the level left. Type of series: functional. The method in brief: (§3)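 Female 6-week C57BL/6 mice (n=10 per group) got an antibiotic cocktail in drinking water for 5 days and autoclaved water for 2 days. Clindamycin 10 mg/kg ip followed one day before gavage of 10^6 CFU UK6 spores. Dosing was 50 mg/kg by gavage at 4 h, then twice daily for five days. Feces from days 1, 3 and 5 were ethanol-shocked, serially diluted and plated anaerobically 48 h. Counts are CFU/g, triplicate plates.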

In series [7] the test system is Clostridioides difficile. Put plainly: Antibacterial activity against Clostridium difficile UK6 infected in C57BL/6 mouse assessed as decrease in diarrhea at 50 mg/kg, po bid via gavage for 5 days starting from 4 hrs post challenge measured daily during compound dosing. It counts as functional, organism-based. In outline:
(§4)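 Female 6-week C57BL/6 mice (n=10 per group) were antibiotic-pretreated, given clindamycin, then gavaged with 10^6 CFU UK6 spores. Compound was given at 50 mg/kg by gavage at 4 h post-challenge, then twice daily for five days. Mice were checked daily for five days. Percent diarrhea is mice with diarrhea divided by mice in the group, compared by Pearson chi-square.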

Series [8] deals with Clostridioides difficile. Kind of series: Antibacterial activity against Clostridium difficile UK6 infected in C57BL/6 mouse assessed as decrease in diarrhea at 50 mg/kg, po bid via gavage for 5 days starting from 4 hrs post challenge measured after 2 days relative to control. On the set-up: scale not given: the % may be the effect or the level left. Type of series: functional. In outline:
as §4

Series [9] deals with Clostridioides difficile. Put plainly: Antibacterial activity against Clostridium difficile UK6 infected in C57BL/6 mouse assessed as decrease in bacterial count in feces at 50 mg/kg, po bid via gavage for 5 days starting from 4 hrs post challenge measured after 5 days by serial dilution method relative to control. Type of series: functional. The method in brief:
as §3

Series [10] concerns Mus musculus. Kind of series: Toxicity in C57BL/6 mouse assessed as diarrhea at 50 mg/kg, po bid via gavage for 5 days starting from 4 hrs post challenge measured. Type of series: organism-based. Conditions: in vivo. The method in brief:
(§5)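 Uninfected female 6-week C57BL/6 mice (n=5) received 50 mg/kg by gavage on the infected group's schedule: at 4 h, then twice daily for five days. They were monitored daily for five days for weight change, survival, diarrhea and other disease signs.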

Series [11] has as its system Mus musculus. Put plainly: Toxicity in C57BL/6 mouse assessed as development of Clostridium difficile infection symptoms at 50 mg/kg, po bid via gavage for 5 days starting from 4 hrs post challenge measured. Type of series: organism-based. Conditions: in vivo. In outline: as §5

Usually MIC stands for the lowest concentration that inhibits growth of the organism. In the case of `COc1cc2nccc(Nc3ccc(F)c(Cl)c3)c2cc1OCc1ccccc1C`, the MIC against Staphylococcus aureus was determined as 1.5 µg/mL (≈ 3.55 µM); in [1], 3 µg/mL (≈ 7.09 µM); against Enterococcus faecalis it was 1.5 µg/mL (≈ 3.55 µM); in the series on Clostridioides difficile [2], 8 µg/mL (≈ 18.9 µM).
Regarding `COc1cc2nccc(Nc3cccc(C(F)(F)F)c3)c2cc1OCc1ccc(C(F)(F)F)cc1`, the MIC is 3 µg/mL (≈ 6.09 µM) against Staphylococcus aureus, 6 µg/mL (≈ 12.2 µM) in [1], 3 µg/mL (≈ 6.09 µM) in the series on Enterococcus faecalis and 4 µg/mL (≈ 8.12 µM) in the series with Clostridioides difficile [2].
For `COc1cc2nccc(Nc3ccc(F)c(Cl)c3)c2cc1OCc1ccc(C(F)(F)F)cc1`, the MIC in the series on Staphylococcus aureus is 1.5 µg/mL (≈ 3.15 µM); in series [1] it was 3 µg/mL (≈ 6.29 µM); in the series on Enterococcus faecalis, 1.5 µg/mL (≈ 3.15 µM); with Clostridioides difficile [2], 4 µg/mL (≈ 8.39 µM).
Turning to `COc1cc2nccc(Nc3ccc(C)cc3)c2cc1OCc1ccc(C(F)(F)F)cc1`, the MIC in the series with Staphylococcus aureus is 3 µg/mL (≈ 6.84 µM); in series [1], 3 µg/mL (≈ 6.84 µM); against Enterococcus faecalis, 3 µg/mL (≈ 6.84 µM); with Clostridioides difficile [2], 4 µg/mL (≈ 9.12 µM).
Consider `COc1cc2nccc(Nc3ccc(F)c(Cl)c3)c2cc1OCCOc1ccccc1`, for which the MIC was 3 µg/mL (≈ 6.84 µM) in the series on Staphylococcus aureus, 3 µg/mL (≈ 6.84 µM) in [1], 3 µg/mL (≈ 6.84 µM) in the series on Enterococcus faecalis and 4 µg/mL (≈ 9.11 µM) with Clostridioides difficile [2].
The IC50 is the concentration that gives 50% inhibition. For the compound `COc1cc2nccc(Nc3ccc(F)c(Cl)c3)c2cc1OCc1ccc(C(C)C)cc1`, the MIC with Staphylococcus aureus stood at 1.5 µg/mL (≈ 3.33 µM); in [1], 6 µg/mL (≈ 13.3 µM); in the series on Enterococcus faecalis, 3 µg/mL (≈ 6.65 µM); against Clostridioides difficile [2], 1 µg/mL (≈ 2.22 µM). In addition, the IC50 in the series on HepG2 was found to be 148 µM; in the series with HEK-293T it was 146 µM. In addition, the selectivity ratio in [3] and in [4] was above 60 in each case. For the same compound, the Activity with Clostridioides difficile [5] is given as 20%; in the series on Clostridioides difficile [6], above 80%; in the series on Clostridioides difficile [8], 32%; in the series with Mus musculus [10], “Non-Toxic”; in the series on Mus musculus [11] it was “Non-Toxic”. Further, in the series with Clostridioides difficile [7], the result was Active. The “fold change (FC)” value with Clostridioides difficile [9] was determined as 14.
As to `COc1cc2nccc(Nc3ccc(C)cc3)c2cc1OCc1ccc(C)cc1`, the MIC is 12 µg/mL (≈ 31.2 µM) against Staphylococcus aureus and above 16 µg/mL in the series on Clostridioides difficile [2].
Consider `CCCCCCCCCC(=O)N[C@@H](Cc1c[nH]c2ccccc12)C(=O)N[C@@H](CC(N)=O)C(=O)N[C@@H](CC(=O)O)C(=O)N[C@@H]1C(=O)NCC(=O)N[C@@H](CCCN)C(=O)N[C@@H](CC(=O)O)C(=O)N[C@H](C)C(=O)N[C@@H](CC(=O)O)C(=O)NCC(=O)N[C@H](CO)C(=O)N[C@@H]([C@H](C)CC(=O)O)C(=O)N[C@@H](CC(=O)c2ccccc2N)C(=O)O[C@@H]1C` [DAPTOMYCIN], for which the results for the MIC (against Staphylococcus aureus; in series [1]; in the series on Enterococcus faecalis) were 0.5 µg/mL (≈ 0.309 µM), 0.5 µg/mL (≈ 0.309 µM) and 1 µg/mL (≈ 0.617 µM), respectively.
`CN[C@H](CC(C)C)C(=O)N[C@H]1C(=O)N[C@@H](CC(N)=O)C(=O)N[C@H]2C(=O)N[C@H]3C(=O)N[C@H](C(=O)N[C@H](C(=O)O)c4cc(O)cc(O)c4-c4cc3ccc4O)[C@H](O)c3ccc(c(Cl)c3)Oc3cc2cc(c3O[C@@H]2O[C@H](CO)[C@@H](O)[C@H](O)[C@H]2O[C@H]2C[C@](C)(N)[C@H](O)[C@H](C)O2)Oc2ccc(cc2Cl)[C@H]1O` [VANCOMYCIN] gave an MIC in the series on Clostridioides difficile [2] of 0.5 µg/mL (≈ 0.345 µM).
Take `COc1cc2nccc(Nc3ccc(C(F)(F)F)cc3)c2cc1OCc1ccc(C(F)(F)F)cc1`: the MIC turned out to be 0.75 µg/mL (≈ 1.52 µM) against Staphylococcus aureus, 3 µg/mL (≈ 6.09 µM) in series [1], 0.75 µg/mL (≈ 1.52 µM) in the series with Enterococcus faecalis and 2 µg/mL (≈ 4.06 µM) with Clostridioides difficile [2]. For the same compound, the IC50 stood at 70.7 µM in the series with HepG2 and 58.1 µM in the series with HEK-293T. The selectivity ratio in [3] and in series [4] was 15 throughout.
